From ChEMBL document CHEMBL1144782, “Isoindolo[2,1-a]quinoxaline derivatives, novel potent antitumor agents with dual inhibition of tubulin polymerization and topoisomerase I” (2008)
Several values for one entry are separate records, joined by “and”; a condition that tells them apart may be missing. Identical values can stand only once.

How the values were obtained:
Assay type in all cases: functional
PC-3 = experiment: Antitumor activity against human PC3 cells
Outline: (§1)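 Run by the NCI in its in vitro disease-oriented screen of about 60 human tumour cell lines. For each line it reports pGI50 (50% net growth inhibition), pTGI (total growth inhibition) and pLC50 (50% net cell death), each as –log molar concentration. Where an effect was not reached within the tested range, the highest tested concentration was used.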

NCI-H23 = experiment: Antitumor activity against human NCI-H23 cells; outline: as §1
SK-MEL-5 = experiment: Antitumor activity against human SKMEL5 cells; outline: as §1
Malme-3M = experiment: Antitumor activity against human MALME3M cells; outline: as §1
SR = experiment: Antitumor activity against human SR cells
Outline: (§2)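 NCI 60-cell-line screen. Parameters were GI50 (50% net growth inhibition), TGI and LC50, each reported as –log molar concentration. Where an effect was not reached within the tested range, the highest tested concentration was used in the calculation.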

SNB-19 = experiment: Antitumor activity against human SNB19 cells; outline: as §1
MCF7 [1] = experiment: Growth inhibition of human MCF7 cells after 72 hrs by MTT assay; conditions: MCF7, 72 h
Outline: (§3)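 Growth inhibition by MTT after 72 h incubation. Resistant sublines: LoVoDoxo and MCF-7 MDR were kept in 0.1 µg/mL doxorubicin; CEMVbl-100 was selected against vinblastine. GI50 given as mean ± SEM of three independent experiments. Resistance index is resistant-line GI50 over parental GI50.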

RXF 393 = experiment: Antitumor activity against human RXF393 cells; outline: as §1
CCRF-CEM [2] = experiment: Antitumor activity against human CCRF-CEM cells; outline: as §1
A498 = experiment: Antitumor activity against human A498 cells; outline: as §1
OVCAR-5 = experiment: Antitumor activity against human OVCAR5 cells; outline: as §1
SW-620 = experiment: Antitumor activity against human SW620 cells; outline: as §2
NCI/ADR-RES = experiment: Antitumor activity against human NCI/ADR-RES cells; outline: as §1
MDA-MB-435 = experiment: Antitumor activity against human MDA-MB-435 cells; outline: as §1
KM12 = experiment: Antitumor activity against human KM12 cells; outline: as §1
[3] = Antitumor activity against human NCI-H322 cells; outline: as §1
CCRF-CEM [4] = experiment: Growth inhibition of human vinblastine-resistant CEM cells after 72 hrs by MTT assay; outline: as §3
SK-MEL-2 = experiment: Antitumor activity against human SKMEL2 cells; outline: as §1
NCI-H226 = experiment: Antitumor activity against human NCI-H226 cells; outline: as §1
EKVX = experiment: Antitumor activity against human EKVX cells; outline: as §1
ACHN = experiment: Antitumor activity against human ACHN cells; outline: as §1
MCF7 [5] = experiment: Growth inhibition of human multidrug-resistant MCF7 cells after 72 hrs by MTT assay; conditions: MCF7, 72 h; outline: as §3
BT-549 = experiment: Antitumor activity against human BT549 cells; outline: as §1
RPMI-8226 = experiment: Antitumor activity against human RPMI8226 cells; outline: as §1
DU-145 = experiment: Antitumor activity against human DU145 cells; outline: as §1
HCT-15 = experiment: Antitumor activity against human HCT15 cells; outline: as §1
SK-MEL-28 = experiment: Antitumor activity against human SKMEL28 cells; outline: as §1
MCF7 [6] = experiment: Resistance index, Ratio of GI50 for human multidrug-resistant MCF7 cells to GI50 for human MCF7 cells; outline: as §3
Hs-578T = experiment: Antitumor activity against human HS578T cells; outline: as §1
CCRF-CEM [7] = experiment: Growth inhibition of human CEM cells after 72 hrs by MTT assay; outline: as §3
NCI-H460 [8] = experiment: Antitumor activity against human NCI-H460 cells; outline: as §1
U-251 = experiment: Antitumor activity against human U251 cells; outline: as §2
HOP-62 = experiment: Antitumor activity against human HOP62 cells; outline: as §1
NCI-H460 [9] = experiment: Cell viability against human NCI-H460 cells at 10 uM
SF-295 = experiment: Antitumor activity against human SF295 cells; outline: as §1
OVCAR-3 = experiment: Antitumor activity against human OVCAR-3 cells; outline: as §1
UACC-257 = experiment: Antitumor activity against human UACC257 cells; outline: as §2
786-0 = experiment: Antitumor activity against human 786-0 cells; outline: as §1
OVCAR-8 = experiment: Antitumor activity against human OVCAR8 cells; outline: as §1
MOLT-4 = experiment: Antitumor activity against human MOLT4 cells; outline: as §1
HT-29 = experiment: Antitumor activity against human HT29 cells; outline: as §1
[10] = read-out: Log LC50 (the source's name) (converted)

Q: What does the source list for `Cc1cc2[nH]c(=O)c3c4ccccc4cn3c2cc1C`?
A: GI50 (PC-3): 12 µM; LC50 (50% net cell death) (PC-3): 53.7 µM; TGI (PC-3; read-out: pTGI (converted)): 25.7 µM; GI50 (NCI-H23): 14.8 µM; LC50 (50% net cell kill) (NCI-H23): 69.2 µM; TGI (NCI-H23; read-out: pTGI (converted)): 32.4 µM; GI50 (SK-MEL-5): 13.5 µM; LC50 (SK-MEL-5): 64.6 µM; TGI (SK-MEL-5; read-out: pTGI (converted)): 29.5 µM; GI50 (Malme-3M): 22.4 µM; CC50 (Malme-3M; [10]): 63.1 µM; TGI (Malme-3M; read-out: pTGI (converted)): 37.2 µM; GI50 (SR): 2.57 µM; LC50 (SR): 49 µM; TGI (SR; read-out: pTGI (converted)): 5.75 µM; GI50 (SNB-19): 16.2 µM; CC50 (SNB-19; [10]): 83.2 µM; TGI (SNB-19; read-out: pTGI (converted)): 36.3 µM; GI50 (MCF7 [1]): 5.1 µM; GI50 (RXF 393): 12 µM; CC50 (RXF 393; [10]): 63.1 µM; TGI (RXF 393; read-out: pTGI (converted)): 27.5 µM; GI50 (CCRF-CEM [2]): 10 µM; LC50 (CCRF-CEM [2]): 97.7 µM; TGI (CCRF-CEM [2]; read-out: pTGI (converted)): 30.9 µM; GI50 (A498): 21.4 µM; CC50 (A498; [10]): 72.4 µM; TGI (A498; read-out: pTGI (converted)): 39.8 µM; GI50 (OVCAR-5): 13.8 µM; LC50 (50% net cell death) (OVCAR-5): 55 µM; TGI (OVCAR-5; read-out: pTGI (converted)): 27.5 µM; GI50 (SW-620): 3.8 µM; CC50 (SW-620; [10]): > 100 µM; TGI (SW-620; read-out: pTGI (converted)): 33.1 µM; GI50 (NCI/ADR-RES): 13.5 µM; LC50 (NCI/ADR-RES): 74.1 µM; TGI (NCI/ADR-RES; read-out: pTGI (converted)): 31.6 µM; GI50 (MDA-MB-435): 6.03 µM; LC50 (50% net cell death) (MDA-MB-435): 50.1 µM; TGI (MDA-MB-435; read-out: pTGI (converted)): 20 µM; GI50 (KM12): 7.08 µM; LC50 (50% net cell death) (KM12): 52.5 µM; TGI (KM12; read-out: pTGI (converted)): 21.4 µM; GI50 [3]: 16.6 µM; LC50 (50% net cell death) [3]: 55 µM; TGI ([3]; read-out: pTGI (converted)): 30.2 µM; GI50 (CCRF-CEM [4]): 15.1 µM; GI50 (SK-MEL-2): 18.2 µM; LC50 (SK-MEL-2): 66.1 µM; TGI (SK-MEL-2; read-out: pTGI (converted)): 34.7 µM; GI50 (NCI-H226): 15.1 µM; LC50 (50% net cell kill) (NCI-H226): 89.1 µM; TGI (NCI-H226; read-out: pTGI (converted)): 36.3 µM; GI50 (EKVX): 13.5 µM; LC50 (50% net cell kill) (EKVX): 75.9 µM; TGI (EKVX; read-out: pTGI (converted)): 31.6 µM; GI50 (ACHN): 10.2 µM; LC50 (50% net cell kill) (ACHN): 53.7 µM; TGI (ACHN; read-out: pTGI (converted)): 23.4 µM; GI50 (MCF7 [5]): 9.2 µM; GI50 (BT-549): 19.5 µM; LC50 (50% net cell kill) (BT-549): 85.1 µM; TGI (BT-549; read-out: pTGI (converted)): 40.7 µM; GI50 (RPMI-8226): 6.76 µM; CC50 (RPMI-8226; [10]): > 100 µM; TGI (RPMI-8226; read-out: pTGI (converted)): 29.5 µM; GI50 (DU-145): 13.8 µM and 30.2 µM; CC50 (DU-145; Homo sapiens, DU-145, read-out: Log LC50 (the source's name) (converted)): 64.6 µM; GI50 (HCT-15): 6.17 µM; CC50 (HCT-15; [10]): 61.7 µM; TGI (HCT-15; read-out: pTGI (converted)): 21.9 µM; GI50 (SK-MEL-28): 14.8 µM; CC50 (SK-MEL-28; [10]): 83.2 µM; TGI (SK-MEL-28; read-out: pTGI (converted)): 35.5 µM; RatioGI50 (MCF7 [6]): 1.8; GI50 (Hs-578T): 25.1 µM; CC50 (Hs-578T; [10]): > 100 µM; TGI (Hs-578T; read-out: pTGI (converted)): 60.3 µM; GI50 (CCRF-CEM [7]): 15.5 µM; GI50 (NCI-H460 [8]): 4.47 µM; CC50 (NCI-H460 [8]; [10]): 63.1 µM; TGI (NCI-H460 [8]; read-out: pTGI (converted)): 20.4 µM; GI50 (U-251): 4.07 µM; CC50 (U-251; [10]): 47.9 µM; TGI (U-251; read-out: pTGI (converted)): 14.1 µM; GI50 (HOP-62): 2.69 µM; LC50 (50% net cell death) (HOP-62): 28.8 µM; TGI (HOP-62; read-out: pTGI (converted)): 8.13 µM; Activity (NCI-H460 [9]): 0%; GI50 (SF-295): 12.3 µM; CC50 (SF-295; [10]): 66.1 µM; TGI (SF-295; read-out: pTGI (converted)): 28.2 µM; GI50 (OVCAR-3): 13.8 µM; LC50 (50% net cell death) (OVCAR-3): 57.5 µM; TGI (OVCAR-3; read-out: pTGI (converted)): 28.2 µM; GI50 (UACC-257): 20.4 µM; LC50 (UACC-257): 63.1 µM; TGI (UACC-257; read-out: pTGI (converted)): 35.5 µM; GI50 (786-0): 10.7 µM; CC50 (786-0; [10]): 47.9 µM; TGI (786-0; read-out: pTGI (converted)): 22.9 µM; GI50 (OVCAR-8): 7.08 µM; LC50 (50% net cell death) (OVCAR-8): 81.3 µM; TGI (OVCAR-8; read-out: pTGI (converted)): 25.7 µM; GI50 (MOLT-4): 5.62 µM; LC50 (MOLT-4): 70.8 µM; TGI (MOLT-4; read-out: pTGI (converted)): 19.5 µM; GI50 (HT-29): 6.03 µM; LC50 (HT-29): > 100 µM; TGI (HT-29; read-out: pTGI (converted)): > 100 µM
